Laboratory results reported in ChEMBL document CHEMBL1687712, “Antiviral effects of lamivudine, emtricitabine, adefovir dipivoxil, and tenofovir disoproxil fumarate administered orally alone and in combination to woodchucks with chronic woodchuck hepatitis virus infection” (Antimicrob Agents Chemother, 2008).
Activity calls are given as the source filed them. The rule behind the calls is not given here.

What was measured:
[1] = tested on: Woodchuck hepatitis virus; test: Antiviral activity against Woodchuck hepatitis virus infected in woodchuck assessed as frequency of hepatocytes expressing viral antigen at 15 mg/kg, po qd for 48 weeks measured on 60th week; type: functional, Hepatocyte
Summary of the method: (§1)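 Chronic WHV-carrier woodchucks, 5 per group, given 15 mg/kg/day orally once daily for 48 weeks in liquid diet; placebo is diet alone. Liver biopsies at pretreatment, weeks 12, 36, 48 and 12 weeks after withdrawal. Cytoplasmic WHsAg staining scored 0–4: 1 ≤1%, 2 ≤2%, 3 ≤5%, 4 ≥10% of hepatocytes.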

[2] = tested on: Marmota monax; test: Toxicity in Woodchuck hepatitis virus infected woodchuck assessed as increase of liver sorbitol dehydrogenase activity at 15 mg/kg, po qd measured on 28 to 48 weeks on 48 week study; type: organism-based; design: dose 15 mg/kg, route oral; conditions: in vivo
Summary of the method: (§2)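 Woodchucks chronically infected with WHV, 5 per group, received oral drug once daily in liquid diet for 48 weeks; placebo got diet only. Serum chemistry (GGT, ALP, ALT, AST, SDH, among others) was run 2 weeks pretreatment, at week 0, every other week to week 12, then monthly to week 48. Sampling continued at 2, 4, 6, 8 and 12 weeks post-treatment.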

[3] = tested on: Woodchuck hepatitis virus; test: Antiviral activity against Woodchuck hepatitis virus infected in woodchuck assessed as absent of lesion in lobular hepatitis at 15 mg/kg, po qd for 48 weeks measured on 60th week; type: functional, organism-based; design: dose 15 mg/kg
Summary of the method: (§3)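 Adult chronic WHV-carrier woodchucks (neonatally inoculated), 5 per group, given drug once daily by dose syringe in semisynthetic liquid diet, for 48 weeks; placebo got diet alone. Ultrasound-guided needle liver biopsies under ketamine/xylazine anesthesia at pretreatment, weeks 12, 36, 48 and 12 weeks post-withdrawal. Biopsies were formalin-fixed, paraffin-embedded and H&E stained. Portal and lobular hepatitis were graded 0 (absent) to 4 (most severe).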

[4] = tested on: Woodchuck hepatitis virus; test: Antiviral activity against Woodchuck hepatitis virus infected in woodchuck assessed as absent of lesion in portal hepatitis at 15 mg/kg, po qd measured on 12th week on 48 weeks study; type: functional, organism-based; design: dose 15 mg/kg; summary of the method: as §3
[5] = tested on: Woodchuck hepatitis virus; test: Antiviral activity against Woodchuck hepatitis virus infected in woodchuck assessed as absent of lesion in portal hepatitis at 15 mg/kg, po qd for 48 weeks measured on 60th week; type: functional, organism-based; design: dose 15 mg/kg
Summary of the method: (§4)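 Chronic WHV-carrier adult woodchucks (inoculated at 3 days of age), 5 per group, dosed orally once daily for 48 weeks by dose syringe, drug in saline suspended in semisynthetic liquid diet; placebo is diet alone. Ultrasound-guided needle liver biopsies under ketamine/xylazine, formalin-fixed, H&E stained; portal and lobular hepatitis graded 0 (absent) to 4 (most severe).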

[6] = tested on: Woodchuck hepatitis virus; test: Antiviral activity against Woodchuck hepatitis virus infected in woodchuck assessed as reduction of viral antigen level in serum at 15 mg/kg, po qd measured on 12th week on 48 weeks study (reference value: 4.3 +/- 1.5 log10 ng/ml); type: functional
[7] = tested on: Marmota monax; test: Toxicity in Woodchuck hepatitis virus infected woodchuck assessed as increase of liver alanine aminotransferase activity at 15 mg/kg, po qd measured on 4 to 24 weeks on 48 week study; type: organism-based; design: dose 15 mg/kg, route oral; conditions: in vivo; summary of the method: as §2
[8] = tested on: Woodchuck hepatitis virus; test: Antiviral activity against Woodchuck hepatitis virus infected in woodchuck assessed as reduction of viral RNA level per ug of total cell DNA at 15 mg/kg, po qd for 48 weeks measured on 60th week (reference value: 27 pg); type: functional
Summary of the method: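 Chronic WHV-carrier woodchucks, 5 per group, 15 mg/kg/day oral once daily for 48 weeks in liquid diet. Needle liver biopsies were snap-frozen in liquid nitrogen and stored at −70°C. Hepatic WHV DNA replicative intermediates were quantified by Southern blot (pg/μg total cell DNA) and WHV RNA by Northern blot; group means ± SD were compared with pretreatment and placebo.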

[9] = tested on: Woodchuck hepatitis virus; test: Antiviral activity against Woodchuck hepatitis virus infected in woodchuck assessed as reduction of viral antigen positive hepatocytes at 15 mg/kg, po qd measured on 12th week on 48 weeks study (reference value: 55 +/- 32 %); type: functional, Hepatocyte; design: scale not given: the % may be the effect or the level left
Summary of the method: (§5)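 Chronic WHV-carrier woodchucks, 5 per group, 15 mg/kg/day oral once daily for 48 weeks in liquid diet. Liver biopsies were taken at pretreatment, weeks 12, 36, 48 and week 60. Percentage of hepatocytes positive for WHcAg was given as group mean ± SD and compared with pretreatment and placebo.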

[10] = tested on: Woodchuck hepatitis virus; test: Antiviral activity against Woodchuck hepatitis virus infected in woodchuck assessed as frequency of hepatocytes expressing viral antigen at 15 mg/kg, po qd measured on 36th week on 48 weeks study; type: functional, Hepatocyte; summary of the method: as §1
[11] = tested on: Woodchuck hepatitis virus; test: Antiviral activity against Woodchuck hepatitis virus infected in woodchuck assessed as reduction of viral antigen level in serum at 15 mg/kg, po qd for 48 weeks measured on 60th week (reference value: 3.3 +/- 1.6 log10 ng/ml); type: functional
[12] = tested on: Woodchuck hepatitis virus; test: Antiviral activity against Woodchuck hepatitis virus infected in woodchuck assessed as absent of lobular in portal hepatitis at 15 mg/kg, po qd for 48 weeks; type: functional, organism-based; design: dose 15 mg/kg; summary of the method: as §3
[13] = tested on: Woodchuck hepatitis virus; test: Antiviral activity against Woodchuck hepatitis virus infected in woodchuck assessed as reduction of viral antigen positive hepatocytes at 15 mg/kg, po qd for 48 weeks study (reference value: 35 +/- 27 %); type: functional, Hepatocyte; design: scale not given: the % may be the effect or the level left; summary of the method: as §5
[14] = tested on: Marmota monax; test: Toxicity in Woodchuck hepatitis virus infected woodchuck assessed as increase of liver aspartate aminotransferase activity at 15 mg/kg, po qd for 48 weeks; type: organism-based; design: dose 15 mg/kg, route oral; conditions: in vivo, 8064 h; summary of the method: as §2
[15] = tested on: Marmota monax; test: Toxicity in Woodchuck hepatitis virus infected woodchuck assessed as effect on hematological parameters at 15 mg/kg, po qd for 48 weeks measured up to 60 weeks; type: organism-based; design: dose 15 mg/kg, route oral; conditions: in vivo
Summary of the method: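 Chronic WHV-carrier woodchucks, 5 per group, were dosed orally once daily in liquid diet for 48 weeks, with a placebo diet-only group. Body weights were monitored. Complete blood counts were taken 2 weeks pretreatment, at weeks 12, 36 and 48 of treatment, and 12 weeks after withdrawal. Values were compared with placebo controls.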

[16] = tested on: Woodchuck hepatitis virus; test: Antiviral activity against Woodchuck hepatitis virus infected in woodchuck assessed as absent of lesion in portal hepatitis at 15 mg/kg, po qd measured on 36th week on 48 weeks study; type: functional, organism-based; design: dose 15 mg/kg; summary of the method: as §4

Row | SMILES | Activity [1] | Activity [2] | Activity [3] | Activity [4] | Activity [5] | Activity [6] | Activity [7] | Activity [8] | Activity [9] | Activity [10] | Activity [11] | Activity [12] | Activity [13] | Activity [14] | Activity [15] | Activity [16]
1 | CC(C)(C)C(=O)OCOP(=O)(COCCn1cnc2c(N)ncnc21)OCOC(=O)C(C)(C)C [ADEFOVIR DIPIVOXIL] | 1% | Toxic | Active | Active | Active | 4.3 log10ng/ml | Toxic | 46 pg | 21% | 5% | 5 log10ng/ml | Active | 13% | Toxic | Non-toxic | 
2 | CC(C)OC(=O)OCOP(=O)(CO[C@H](C)Cn1cnc2c(N)ncnc21)OCOC(=O)OC(C)C.O=C(O)/C=C/C(=O)O [TENOFOVIR DISOPROXIL FUMARATE] | 2% | Toxic |  | Active | Active | 3.4 log10ng/ml | Toxic | 34 pg | 30% | 1% | 4 log10ng/ml |  | 26% | Toxic | Non-toxic | Active
